Data published in ChEMBL document CHEMBL4364321, “Expedient assembly of Oligo-LacNAcs by a sugar nucleotide regeneration system: Finding the role of tandem LacNAc and sialic acid position towards siglec binding” (Eur J Med Chem, 2019).
The source made the active and inactive calls. The calls are words filed in the database; no cut-off is given here.

Legend:
[1] = molecular target: T1, Sialic acid-binding Ig-like lectin 14 (Homo sapiens) (UniProt Q08ET2); assay: Binding affinity to recombinant human Fc-fused siglec-14 by fluorescence based glycan microarray analysis
T1 sequence (whole entry): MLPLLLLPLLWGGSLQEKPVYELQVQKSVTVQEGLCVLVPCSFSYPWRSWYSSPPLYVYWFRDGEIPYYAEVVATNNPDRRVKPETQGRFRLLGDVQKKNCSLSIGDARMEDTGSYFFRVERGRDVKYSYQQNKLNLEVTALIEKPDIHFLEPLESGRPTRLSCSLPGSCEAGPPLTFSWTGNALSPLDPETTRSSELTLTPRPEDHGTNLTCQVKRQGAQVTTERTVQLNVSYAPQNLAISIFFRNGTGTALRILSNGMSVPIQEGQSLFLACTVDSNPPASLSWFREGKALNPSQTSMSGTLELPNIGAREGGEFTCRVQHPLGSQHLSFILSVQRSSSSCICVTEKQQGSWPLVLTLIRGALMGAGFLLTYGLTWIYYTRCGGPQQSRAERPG
In short: (§1)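 Azidoglycans CuAAC-coupled onto alkyne-modified glass (10% zwitterionic silane mix), five replicate spots each, remaining alkynes capped with azido-ethylene glycol. Slides blocked 0.5 h in 3% BSA/PBS, then probed 1 h at rt with Fc-Siglec (10 µg/mL) premixed 1:1 with Fc-specific anti-human IgG-Cy3 (10 µg/mL) in PBS/0.1% BSA. After PBST washes, Cy3 fluorescence was scanned and averaged over replicates.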

[2] = molecular target: T2, Sialic acid-binding Ig-like lectin 7 (Homo sapiens, UniProt Q9Y286); assay: Binding affinity to recombinant human Fc-fused siglec-7 after 1 hr by fluorescence based glycan microarray analysis
In short: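 Surface KD determination on the same glycan microarray. Fc-Siglec-7 was applied at 0.735–588 nM (13 concentrations) for 1 h at rt and washed with PBST, then detected with anti-human IgG-Cy3 (10 µg/mL) for 0.5 h. Fluorescence was plotted against Siglec concentration and fitted to y = Bmax·x/(KD + x).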

[3] = molecular target: Sialic acid-binding Ig-like lectin 9 (Homo sapiens) (UniProt Q9Y336); assay: Binding affinity to recombinant human Fc-fused siglec-9 by fluorescence based glycan microarray analysis; in short: as §1
[4] = molecular target: B-cell receptor CD22 (Homo sapiens) (UniProt P20273); assay: Binding affinity to recombinant human Fc-fused siglec-2 by fluorescence based glycan microarray analysis; in short: as §1
[5] = molecular target: T2, Sialic acid-binding Ig-like lectin 7; assay: Binding affinity to recombinant human Fc-fused siglec-7 by fluorescence based glycan microarray analysis; in short: as §1
[6] = molecular target: T3, Sialic acid-binding Ig-like lectin 15 (Homo sapiens) (UniProt Q6ZMC9); assay: Binding affinity to recombinant human Fc-fused siglec-15 by fluorescence based glycan microarray analysis; in short: as §1
T3 sequence (whole entry): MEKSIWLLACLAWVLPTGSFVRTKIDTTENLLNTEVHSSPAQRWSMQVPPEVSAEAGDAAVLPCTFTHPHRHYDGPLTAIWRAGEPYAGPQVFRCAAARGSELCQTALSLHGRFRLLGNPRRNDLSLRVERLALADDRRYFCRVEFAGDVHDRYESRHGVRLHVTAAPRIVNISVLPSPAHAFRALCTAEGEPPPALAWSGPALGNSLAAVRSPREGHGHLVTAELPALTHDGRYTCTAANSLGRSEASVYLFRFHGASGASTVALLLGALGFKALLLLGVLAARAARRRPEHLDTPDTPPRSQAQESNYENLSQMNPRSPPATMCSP

[7] = molecular target: T2, Sialic acid-binding Ig-like lectin 7; assay: Binding affinity to recombinant human Fc-fused siglec-7 expressed in CHO cells measured over 180 secs; type: cell-based

Sialic acid-binding Ig-like lectin 9 (Homo sapiens), sequence (Q9Y336 whole entry, the tested form may be a part): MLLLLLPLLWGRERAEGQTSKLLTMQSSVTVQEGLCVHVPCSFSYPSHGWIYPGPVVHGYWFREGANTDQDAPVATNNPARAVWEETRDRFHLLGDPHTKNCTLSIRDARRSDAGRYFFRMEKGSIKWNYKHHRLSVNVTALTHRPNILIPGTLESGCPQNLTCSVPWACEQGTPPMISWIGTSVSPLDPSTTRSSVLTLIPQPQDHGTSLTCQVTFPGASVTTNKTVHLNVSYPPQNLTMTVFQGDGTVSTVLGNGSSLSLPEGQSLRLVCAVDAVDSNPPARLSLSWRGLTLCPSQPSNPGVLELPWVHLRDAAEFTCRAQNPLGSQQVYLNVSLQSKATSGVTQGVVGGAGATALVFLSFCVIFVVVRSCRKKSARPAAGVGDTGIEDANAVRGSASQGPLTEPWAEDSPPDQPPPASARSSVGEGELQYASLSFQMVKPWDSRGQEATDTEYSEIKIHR
T2 sequence (Q9Y286 whole entry, the tested form may be a part): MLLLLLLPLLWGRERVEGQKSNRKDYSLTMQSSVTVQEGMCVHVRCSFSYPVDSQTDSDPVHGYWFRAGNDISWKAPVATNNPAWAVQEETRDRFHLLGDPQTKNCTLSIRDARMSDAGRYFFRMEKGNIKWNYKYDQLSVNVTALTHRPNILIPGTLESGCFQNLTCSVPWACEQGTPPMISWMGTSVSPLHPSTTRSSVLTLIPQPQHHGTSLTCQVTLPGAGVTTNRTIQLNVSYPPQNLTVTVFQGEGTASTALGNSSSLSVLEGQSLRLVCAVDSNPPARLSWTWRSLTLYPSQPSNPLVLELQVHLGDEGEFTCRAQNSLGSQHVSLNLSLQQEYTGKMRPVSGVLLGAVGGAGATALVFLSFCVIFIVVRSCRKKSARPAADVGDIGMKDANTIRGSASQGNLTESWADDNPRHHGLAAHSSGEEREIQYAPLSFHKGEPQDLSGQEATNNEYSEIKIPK
B-cell receptor CD22 (Homo sapiens), sequence (P20273 whole entry, the tested form may be a part): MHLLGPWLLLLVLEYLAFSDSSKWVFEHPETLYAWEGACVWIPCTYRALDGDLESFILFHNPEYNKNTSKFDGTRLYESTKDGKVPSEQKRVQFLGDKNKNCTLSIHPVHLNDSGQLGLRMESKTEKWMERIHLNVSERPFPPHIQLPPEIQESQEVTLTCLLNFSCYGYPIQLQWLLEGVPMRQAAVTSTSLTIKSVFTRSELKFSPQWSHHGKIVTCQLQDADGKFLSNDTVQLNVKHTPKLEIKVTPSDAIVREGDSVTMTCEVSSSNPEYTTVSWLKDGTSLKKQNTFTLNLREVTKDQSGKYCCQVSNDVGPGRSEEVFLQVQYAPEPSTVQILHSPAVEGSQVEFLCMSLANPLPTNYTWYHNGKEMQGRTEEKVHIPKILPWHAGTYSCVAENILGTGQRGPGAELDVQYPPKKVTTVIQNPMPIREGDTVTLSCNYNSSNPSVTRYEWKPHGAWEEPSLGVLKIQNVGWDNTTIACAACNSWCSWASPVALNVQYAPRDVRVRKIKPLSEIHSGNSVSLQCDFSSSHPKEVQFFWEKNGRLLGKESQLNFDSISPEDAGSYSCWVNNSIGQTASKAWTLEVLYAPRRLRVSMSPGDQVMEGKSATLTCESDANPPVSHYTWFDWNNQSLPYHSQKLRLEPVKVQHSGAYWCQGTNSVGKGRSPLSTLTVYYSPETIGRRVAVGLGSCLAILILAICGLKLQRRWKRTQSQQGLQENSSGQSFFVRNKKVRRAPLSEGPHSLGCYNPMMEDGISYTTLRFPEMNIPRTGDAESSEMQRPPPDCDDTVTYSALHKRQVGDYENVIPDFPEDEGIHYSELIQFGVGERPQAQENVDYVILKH

SMILES | Activity [1] | Kd [2] [nM] | Activity [3] | Activity [4] | Activity [5] | Activity [6] | Kd [7] [nM]
CC(=O)N[C@H]1[C@H](OCCCCCCN=[N+]=[N-])O[C@H](CO)[C@@H](O[C@@H]2O[C@H](CO)[C@H](O)[C@H](O[C@]3(C(=O)O)C[C@H](O)[C@@H](NC(C)=O)[C@H]([C@@H](O)[C@@H](CO)O[C@]4(C(=O)O)C[C@H](O)[C@@H](NC(C)=O)[C@H]([C@H](O)[C@H](O)CO)O4)O3)[C@H]2O)[C@@H]1O | Active | 43.3 |  |  |  |  | 
CC(=O)N[C@H]1[C@H](OCCCCCCN=[N+]=[N-])O[C@H](CO)[C@@H](O[C@@H]2O[C@H](CO)[C@H](O)[C@H](O[C@]3(C(=O)O)C[C@H](O)[C@@H](NC(C)=O)[C@H]([C@H](O)[C@H](O)CO)O3)[C@H]2O)[C@@H]1O[C@@H]1O[C@@H](C)[C@@H](O)[C@@H](O)[C@@H]1O |  |  | Active |  |  |  | 
CC(=O)N[C@H]1[C@H](OCCCCCCN=[N+]=[N-])O[C@H](CO)[C@@H](O[C@@H]2O[C@H](CO[C@]3(C(=O)O)C[C@H](O)[C@@H](NC(C)=O)[C@H]([C@H](O)[C@H](O)CO)O3)[C@H](O)[C@H](O[C@]3(C(=O)O)C[C@H](O)[C@@H](NC(C)=O)[C@H]([C@H](O)[C@H](O)CO)O3)[C@H]2O)[C@@H]1O | Active | 38.7 | Active | inactive | Active | Active | 
CC(=O)N[C@H]1[C@H](OCCCCCCN=[N+]=[N-])O[C@H](CO)[C@@H](O[C@@H]2O[C@H](CO)[C@H](O)[C@H](O[C@]3(C(=O)O)C[C@H](O)[C@@H](NC(C)=O)[C@H]([C@@H](O)[C@@H](CO)O[C@]4(C(=O)O)C[C@H](O)[C@@H](NC(C)=O)[C@H]([C@@H](O)[C@@H](CO)O[C@]5(C(=O)O)C[C@H](O)[C@@H](NC(C)=O)[C@H]([C@H](O)[C@H](O)CO)O5)O4)O3)[C@H]2O)[C@@H]1O |  | 54.1 |  |  |  |  | 
CC(=O)N[C@H]1[C@H](OCCCCCCN=[N+]=[N-])O[C@H](CO)[C@@H](O[C@@H]2O[C@H](CO)[C@H](O)[C@H](O[C@]3(C(=O)O)C[C@H](O)[C@@H](NC(C)=O)[C@H]([C@H](O)[C@H](O)CO)O3)[C@H]2O)[C@@H]1O | Active |  | Active |  | inactive |  | 
CC(=O)N[C@H]1[C@H]([C@H](O)[C@H](O)CO)O[C@@](OC[C@H]2O[C@@H](O[C@H]3[C@H](O)[C@@H](O)[C@H](OCCCCCCN=[N+]=[N-])O[C@@H]3CO)[C@H](O)[C@@H](O)[C@H]2O)(C(=O)O)C[C@@H]1O |  |  | Active | Active | Active |  | 
CC(=O)N[C@H]1[C@H]([C@@H](O)[C@@H](CO)O[C@]2(C(=O)O)C[C@H](O)[C@@H](NC(C)=O)[C@H]([C@H](O)[C@H](O)CO)O2)O[C@@](O[C@H]2[C@@H](O)[C@@H](CO)O[C@@H](O[C@H]3[C@H](O)[C@@H](O)[C@H](OCCCCCCN=[N+]=[N-])O[C@@H]3CO)[C@@H]2O)(C(=O)O)C[C@@H]1O | Active | 32.7 |  |  |  |  | 60
CC(=O)N[C@H]1[C@H](OCCCCCCN=[N+]=[N-])O[C@H](CO)[C@@H](O[C@@H]2O[C@H](CO)[C@H](O)[C@H](O[C@@H]3O[C@H](CO)[C@@H](O[C@@H]4O[C@H](CO)[C@H](O)[C@H](O[C@]5(C(=O)O)C[C@H](O)[C@@H](NC(C)=O)[C@H]([C@@H](O)[C@@H](CO)O[C@]6(C(=O)O)C[C@H](O)[C@@H](NC(C)=O)[C@H]([C@H](O)[C@H](O)CO)O6)O5)[C@H]4O)[C@H](O)[C@H]3NC(C)=O)[C@H]2O)[C@@H]1O |  |  |  |  | inactive |  | 
CC(=O)N[C@H]1[C@H]([C@H](O)[C@H](O)CO)O[C@@](O[C@H]2[C@@H](O)[C@@H](CO)O[C@@H](O[C@H]3[C@H](O)[C@@H](O)[C@H](OCCCCCCN=[N+]=[N-])O[C@@H]3CO)[C@@H]2O)(C(=O)O)C[C@@H]1O |  |  | Active |  | inactive |  | 
CC(=O)N[C@H]1[C@H]([C@H](O)[C@H](O)CO)O[C@@](OC[C@H]2O[C@@H](O[C@H]3[C@H](O)[C@@H](O)[C@H](OCCCCCCN=[N+]=[N-])O[C@@H]3CO)[C@H](O)[C@@H](O[C@]3(C(=O)O)C[C@H](O)[C@@H](NC(C)=O)[C@H]([C@H](O)[C@H](O)CO)O3)[C@H]2O)(C(=O)O)C[C@@H]1O | Active | 26.8 |  | inactive | Active | Active | 
CC(=O)N[C@H]1[C@H](OCCCCCCN=[N+]=[N-])O[C@H](CO)[C@@H](O[C@@H]2O[C@H](CO)[C@H](O)[C@H](O[C@@H]3O[C@H](CO)[C@@H](O)[C@@H](O[C@@H]4O[C@H](CO[C@]5(C(=O)O)C[C@H](O)[C@@H](NC(C)=O)[C@H]([C@H](O)[C@H](O)CO)O5)[C@H](O)[C@H](O)[C@H]4O)[C@H]3NC(C)=O)[C@H]2O)[C@@H]1O |  |  | Active | Active | inactive |  | 
CC(=O)N[C@H]1[C@H]([C@@H](O)[C@@H](CO)O[C@]2(C(=O)O)C[C@H](O)[C@@H](NC(C)=O)[C@H]([C@@H](O)[C@@H](CO)O[C@]3(C(=O)O)C[C@H](O)[C@@H](NC(C)=O)[C@H]([C@H](O)[C@H](O)CO)O3)O2)O[C@@](O[C@H]2[C@@H](O)[C@@H](CO)O[C@@H](O[C@H]3[C@H](O)[C@@H](O)[C@H](OCCCCCCN=[N+]=[N-])O[C@@H]3CO)[C@@H]2O)(C(=O)O)C[C@@H]1O |  | 48.7 |  |  |  |  | 
CC(=O)N[C@H]1[C@H](OCCCCCCN=[N+]=[N-])O[C@H](CO)[C@@H](O[C@@H]2O[C@H](CO)[C@H](O)[C@H](O[C@@H]3O[C@H](CO)[C@@H](O)[C@@H](O[C@@H]4O[C@H](CO[C@]5(C(=O)O)C[C@H](O)[C@@H](NC(C)=O)[C@H]([C@H](O)[C@H](O)CO)O5)[C@H](O)[C@H](O[C@]5(C(=O)O)C[C@H](O)[C@@H](NC(C)=O)[C@H]([C@H](O)[C@H](O)CO)O5)[C@H]4O)[C@H]3NC(C)=O)[C@H]2O)[C@@H]1O |  |  |  | inactive |  | inactive | 
CC(=O)N[C@H]1[C@H](OCCCCCCN=[N+]=[N-])O[C@H](CO)[C@@H](O[C@@H]2O[C@H](CO[C@]3(C(=O)O)C[C@H](O)[C@@H](NC(C)=O)[C@H]([C@H](O)[C@H](O)CO)O3)[C@H](O)[C@H](O[C@@H]3O[C@H](CO)[C@@H](O)[C@H](O)[C@H]3NC(C)=O)[C@H]2O)[C@@H]1O |  |  | Active | inactive |  |  | 
CC(=O)N[C@H]1[C@H](OCCCCCCN=[N+]=[N-])O[C@H](CO)[C@@H](O[C@@H]2O[C@H](CO)[C@H](O)[C@H](O[C@@H]3O[C@H](CO)[C@@H](O)[C@@H](O[C@@H]4O[C@H](CO)[C@H](O)[C@H](O[C@@H]5O[C@H](CO)[C@@H](O)[C@@H](O[C@@H]6O[C@H](CO[C@]7(C(=O)O)C[C@H](O)[C@@H](NC(C)=O)[C@H]([C@H](O)[C@H](O)CO)O7)[C@H](O)[C@H](O)[C@H]6O)[C@H]5NC(C)=O)[C@H]4O)[C@H]3NC(C)=O)[C@H]2O)[C@@H]1O |  |  | Active | Active | inactive |  | 
